# ChEMBL document CHEMBL1153417, “5,7,8-Trimethyl-benzopyran and 5,7,8-trimethyl-1,4-benzoxazine aminoamide derivatives as novel antiarrhythmics against ischemia-reperfusion injury” (J Med Chem, 2009)
# Calls of active or inactive are those of the source. The rule behind the calls is not given here.
# What was measured:
# Heart [1] = experiment: Antiarrhythmic activity in ischemia-reperfusion injury exposed Wistar rat heart assessed as premature ventricular beats at 1 uM relative to untreated control; type: functional
# How it was run: (§1)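 Rat hearts were taken under pentobarbital (30-40 mg per animal) after iv heparin. They were perfused by Langendorff at 90 cm H2O with oxygenated KHB buffer (pH 7.2, 11 mmol l-1 glucose) at 37 °C. After 20 min equilibration came 15 min ischemia (glucose-free KHB with 10 mM Tris-HCl, N2-equilibrated), then 60 min reperfusion. Compound was present for the last 5 min of ischemia and through reperfusion; n = 3-5.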
# Heart [2] = experiment: Antiarrhythmic activity in ischemia-reperfusion injury exposed Wistar rat heart assessed as arrhythmia score at 1 uM; type: functional; how it was run: as §1
# [3] = Electrophysiological effect in New Zealand rabbit right ventricular papillary muscle assessed as maximal rate of depolarization at 5 uM at 1 Hz stimulation frequency; type: functional, Oryctolagus cuniculus, Muscle tissue
# How it was run: (§2)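 Right ventricular papillary muscle tips were superfused at 37 °C with bicarbonate solution (pH 7.35-7.40, 95% O2/5% CO2). They were paced at 1 Hz (1000 ms cycle length) with 1 ms constant-current pulses through a bipolar platinum electrode. Transmembrane potentials were recorded by conventional microelectrodes, and RP, CT, APA, Vmax, APD50 and APD90 were measured automatically.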
# [4] = Electrophysiological effect in New Zealand rabbit right ventricular papillary muscle assessed as action potential duration measured at 50% repolarization at 5 uM at 1 Hz stimulation frequency; type: functional, Oryctolagus cuniculus, Muscle tissue; how it was run: as §2
# [5] = Electrophysiological effect in New Zealand rabbit right ventricular papillary muscle assessed as action potential amplitude at 5 uM at 1 Hz stimulation frequency; type: functional, Oryctolagus cuniculus, Muscle tissue; how it was run: as §2
# Oryctolagus cuniculus [6] = species on record: Oryctolagus cuniculus; experiment: Electrophysiological effect in New Zealand rabbit right ventricular papillary muscle assessed as increase in conduction time at 5 uM at 1 Hz stimulation frequency; type: functional, tissue-based; details: Muscle tissue; how it was run: as §2
# Heart [7] = experiment: Antioxidant activity in ischemia-reperfusion injury exposed Wistar rat heart assessed as malondialdehyde level per gram of wet tissue at 1 uM by thiobarbituric acid test; type: functional; how it was run: as §1
# Oryctolagus cuniculus [8] = species on record: Oryctolagus cuniculus; experiment: Electrophysiological effect in New Zealand rabbit right ventricular papillary muscle assessed as resting membrane potential at 5 uM at 1 Hz stimulation frequency; type: functional, tissue-based; details: Muscle tissue; how it was run: as §2
# [9] = Electrophysiological effect in New Zealand rabbit right ventricular papillary muscle assessed as action potential duration measured at 90% repolarization at 5 uM at 1 Hz stimulation frequency; type: functional, Oryctolagus cuniculus, Muscle tissue; how it was run: as §2
# Heart [10] = experiment: Antioxidant activity in ischemia-reperfusion injury exposed Wistar rat heart assessed as reduction of malondialdehyde level at 2 uM by thiobarbituric acid test relative to control; type: functional; set-up: scale not given: the % may be the effect or the level left; how it was run: as §1
# [11] = Electrophysiological effect in New Zealand rabbit right ventricular papillary muscle assessed as maximal rate of depolarization at 20 uM at 1 Hz stimulation frequency; type: functional, Oryctolagus cuniculus, Muscle tissue; how it was run: as §2
# [12] = Electrophysiological effect in New Zealand rabbit right ventricular papillary muscle assessed as action potential duration measured at 90% repolarization at 20 uM at 1 Hz stimulation frequency; type: functional, Oryctolagus cuniculus, Muscle tissue; how it was run: as §2
# Oryctolagus cuniculus [13] = species on record: Oryctolagus cuniculus; experiment: Electrophysiological effect in New Zealand rabbit right ventricular papillary muscle assessed as resting membrane potential at 20 um at 1 Hz stimulation frequency; type: functional, tissue-based; details: Muscle tissue; how it was run: as §2
# [14] = Electrophysiological effect in New Zealand rabbit right ventricular papillary muscle assessed as action potential amplitude at 20 uM at 1 Hz stimulation frequency; type: functional, Oryctolagus cuniculus, Muscle tissue; how it was run: as §2
# [15] = Electrophysiological effect in New Zealand rabbit right ventricular papillary muscle assessed as action potential duration measured at 50% repolarization at 20 uM at 1 Hz stimulation frequency; type: functional, Oryctolagus cuniculus, Muscle tissue; how it was run: as §2
# Heart [16] = experiment: Antiarrhythmic activity in ischemia-reperfusion injury exposed Wistar rat heart assessed as premature ventricular beats at 100 uM relative to untreated control; type: functional; how it was run: as §1
# Heart [17] = experiment: Antiarrhythmic activity in ischemia-reperfusion injury exposed Wistar rat heart assessed as premature ventricular beats at 30 uM relative to untreated control; type: functional; how it was run: as §1
# Heart [18] = experiment: Toxicity in ischemia-reperfusion injury exposed Wistar rat heart assessed as induction of ventricular tachycardia at 1 uM; type: tissue-based; how it was run: as §1
# Heart [19] = experiment: Toxicity in ischemia-reperfusion injury exposed Wistar rat heart assessed as induction of ventricular fibrillation at 1 uM; type: tissue-based; how it was run: as §1
# Heart [20] = experiment: Antioxidant activity in ischemia-reperfusion injury exposed Wistar rat heart assessed as reduction of malondialdehyde level at 1 uM by thiobarbituric acid test relative to control; type: functional; set-up: scale not given: the % may be the effect or the level left; how it was run: as §1
SMILES,Activity (Heart [1]) [%],Activity (Heart [2]),Activity [3] [V/s],Activity [4] [ms],Activity [5] [mV],Activity (Heart [7]) [ng/g],Activity (Oryctolagus cuniculus [8]) [mV],Activity [9] [ms],also measured
CCN(CC)CC(=O)N1CC(C)(C)Oc2c(C)c(C)cc(C)c21,1.6,5.1,175.4,147.1,108.4,160,-85.9,179.5,Activity (Oryctolagus cuniculus [6]): Active
CCN(CC)CC(=O)N1CCOc2c(C)c(C)cc(C)c21,3.4,1.3,200.2,192.3,111.9,152,-85.8,236.8,Activity (Heart [10]): 34%
Cc1cccc(C)c1OCC(C)N (configuration not stated) [MEXILETINE],,,,,,,,,Activity [11]: 190.3 V/s; Activity [12]: 180.9 ms; Activity (Oryctolagus cuniculus [13]): -85.7 mV; Activity [14]: 105.9 mV; Activity [15]: 141 ms
CCN(CC)CC(=O)N1C[C@@H](c2ccccc2)Oc2c(C)c(C)c(Cl)c(C)c21,0.8,1,,,,153,,,
CCN(CC)CC(=O)NC1CC(c2ccccc2)Oc2c(C)c(C)c(O)c(C)c21 (configuration not stated),4.3,3.6,,,,129,,,Activity (Heart [10]): 45%
CCCCCCC1(C)CC(NC(=O)CN(CC)CC)c2c(C)c(O)c(C)c(C)c2O1 (configuration not stated),,,,,,,,,Activity (Heart [16]): 9%; Activity (Heart [17]): 10%
CCN(CC)CC(=O)N1C[C@H](c2ccccc2)Oc2c(C)c(C)c(Cl)c(C)c21,1.5,4.3,,,,106,,,Activity (Heart [18]): Toxic; Activity (Heart [19]): Toxic; Activity (Heart [20]): 50%
CCOC(=O)C1(C)CN(C(=O)CN(CC)CC)c2c(C)cc(C)c(C)c2O1 (configuration not stated),3,1,171.9,161.7,110.9,88.6,-86.6,201.2,Activity (Oryctolagus cuniculus [6]): Active; Activity (Heart [10]): 61%
CCN(CC)CC(=O)N1CCOc2c(C)c(C)c(Cl)c(C)c21,3.9,1,,,,163,,,Activity (Heart [10]): 29%
CCN(CC)CC(=O)N1CC(c2ccccc2)Oc2c(C)c(C)cc(C)c21 (configuration not stated),0.5,1,174.5,175.6,115.1,120,-82.7,210.9,Activity (Oryctolagus cuniculus [6]): Active; Activity (Heart [10]): 48%
CCN(CC)CC(=O)NC1CC(C)(C)Oc2c(C)c(C)c(O)c(C)c21 (configuration not stated),,,,,,,,,Activity (Heart [16]): 8%; Activity (Heart [17]): 9%
CC(C)NCC(O)c1ccc(NS(C)(=O)=O)cc1 (configuration not stated) [SOTALOL],,,,,,,,,Activity [11]: 202.4 V/s; Activity [12]: 275 ms; Activity (Oryctolagus cuniculus [13]): -85.9 mV; Activity [14]: 109.5 mV; Activity [15]: 219.9 ms
CCOC(=O)C1(C)CN(C(=O)CN(CC)CC)c2c(C)c(Cl)c(C)c(C)c2O1 (configuration not stated),,,184.7,107.7,105.1,,-81.5,159.5,Activity (Oryctolagus cuniculus [6]): Active
CCN(CC)CC(=O)Nc1c(C)cccc1C [LIDOCAINE],3.1,1,,,,160,,,
CCN(CC)CC(=O)N1CC(c2ccccc2)Oc2c(C)c(C)c(Cl)c(C)c21 (configuration not stated),1,1,,,,118,,,
CCN(CC)CC(=O)N1CC(C)(C)Oc2c(C)c(C)c(Cl)c(C)c21,2.1,5.7,188.4,171.6,116.2,143,-85.3,214.4,
CCN(CC)CC(=O)N1CC(c2ccccc2)Oc2c(C)c(C)c(OC)c(C)c21 (configuration not stated),2.8,1,,,,136,,,
